Assay results as given in article PMC3558982 (Chemical science (Royal Society of Chemistry : 2010), 2013).
Where two headings read alike, the source gives them in different places.

Legend:
protein kinase Akt = protein kinase Akt (Homo sapiens, UniProt P31749); experiment: Inhibition of Akt phosphorylation at threonine 308 by PDK1; format: biochemical
Outline: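 Akt Thr308 phosphorylation was detected by Western blot with a phosphospecific antibody, with a total-Akt blot as loading control. IC50 was determined in three independent experiments.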

Ddp1 phosphohydrolase = Ddp1 phosphohydrolase (Saccharomyces cerevisiae, UniProt Q99321); experiment: Inhibition of His-Ddp1 mediated Ap5A hydrolysis; format: biochemical, yeast; conditions: for inhibition profile of Ddp1 mediated Ap5A hydrolysis (in words): compared with 5PP-IP5, Figures 5b and S4
[1] = Stability in aqueous solution at room temperature; format: physicochemical; conditions: for decomposition in aqueous solution: neutral pH, 40 days at room temperature
[2] = 1H and 31P NMR titration in D2O; format: physicochemical; conditions: D2O with 140mM K+, 10mM Na+, 1mM Mg2+, room temperature
Ddp1 = conditions: 30 minutes at 37 °C; ref 22c; cited from earlier work

Ddp1 phosphohydrolase, sequence (Q99321 whole entry): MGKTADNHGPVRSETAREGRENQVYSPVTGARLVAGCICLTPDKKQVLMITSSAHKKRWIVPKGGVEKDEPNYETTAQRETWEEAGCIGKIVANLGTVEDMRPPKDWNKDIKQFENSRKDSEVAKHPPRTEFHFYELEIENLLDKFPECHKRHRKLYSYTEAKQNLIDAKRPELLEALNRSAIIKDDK
protein kinase Akt, sequence (P31749 whole entry): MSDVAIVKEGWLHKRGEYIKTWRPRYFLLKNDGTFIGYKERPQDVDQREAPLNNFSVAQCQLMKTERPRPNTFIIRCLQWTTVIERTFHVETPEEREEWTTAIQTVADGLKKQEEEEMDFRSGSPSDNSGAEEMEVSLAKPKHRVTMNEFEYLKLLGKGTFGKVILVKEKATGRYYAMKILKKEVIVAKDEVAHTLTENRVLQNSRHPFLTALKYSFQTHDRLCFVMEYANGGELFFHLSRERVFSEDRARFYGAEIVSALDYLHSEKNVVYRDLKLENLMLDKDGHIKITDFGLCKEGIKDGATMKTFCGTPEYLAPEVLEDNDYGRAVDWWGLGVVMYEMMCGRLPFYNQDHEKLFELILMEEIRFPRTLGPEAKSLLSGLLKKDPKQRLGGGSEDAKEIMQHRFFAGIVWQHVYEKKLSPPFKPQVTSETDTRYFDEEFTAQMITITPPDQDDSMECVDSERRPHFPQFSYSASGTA

SMILES | inhibition profile of Ddp1 mediated Ap5A hydrolysis (in words) (Ddp1 phosphohydrolase) | decomposition in aqueous solution [1] | pD of ring inversion (conformational change) [2] | hydrolysis by Ddp1 (Ddp1) | further results
O=P(O)(O)CP(=O)(O)O[C@H]1[C@H](OP(=O)(O)O)[C@@H](OP(=O)(O)O)[C@@H](OP(=O)(O)O)[C@@H](OP(=O)(O)O)[C@@H]1OP(=O)(O)O [5PCP-IP5] | very similar inhibition profiles | no signs of decomposition | ~8.8 |  | IC50 (protein kinase Akt; read-out: IC50, inhibition of Akt phosphorylation at threonine 308, purified inactive Akt and activated PDK1, three independent experiments): 129 nM; decomposition at low or high pD ([1]; pD 2.0 or 13.0, 40 days at room temperature): no detectable decomposition
O=P(O)(O)OC1[C@@H](OP(=O)(O)O)[C@@H](OP(=O)(O)O)C(OP(=O)(O)OP(=O)(O)O)[C@H](OP(=O)(O)O)[C@H]1OP(=O)(O)O (stereo partly shown) [1PP-IP5] |  |  |  | completely hydrolysed to IP6 | 
O=P(O)(O)OC1C(OP(=O)(O)O)C(OP(=O)(O)O)C(OP(=O)(O)O)C(OP(=O)(O)O)C1OP(=O)(O)O (stereo not shown) [IP6, inositol hexakisphosphate, reference compound] |  |  |  |  | IC50 in Ddp1 Ap5A hydrolysis relative to 5PP-IP5 (Ddp1 phosphohydrolase; data not shown): more than ten times higher
O=P(O)(O)O[C@H]1[C@@H](OP(=O)(O)O)[C@H](OP(=O)(O)O)[C@@H](OP(=O)(O)OP(=O)(O)O)[C@H](OP(=O)(O)O)[C@H]1OP(=O)(O)O [5PP-IP5, reference compound] |  |  | ~8.8 | no signs of hydrolysis | IC50 (protein kinase Akt): 217 nM; IC50 (Ddp1 phosphohydrolase): 2500 nM
O=P(O)(O)CP(=O)(O)O[C@@H]1[C@@H](OP(=O)(O)O)[C@H](OP(=O)(O)O)[C@H](O)[C@H](OP(=O)(O)O)[C@H]1OP(=O)(O)O [5PCP-IP4] | very similar inhibition profiles | no signs of decomposition |  |  | 
